Experimental data taken from publication PMC6209313 (Molecular Pharmaceutics, 2018).
Converted amounts (≈) assume the structure as drawn. Like-named read-outs stand apart in the source and are kept apart here.

Tests used:
[1] = cited from earlier work; for solid form of precipitate during dispersion: dispersion (dilution in bile) ref 13; for solid form of precipitate during digestion: in vitro digestion of LBFs ref 11-17; for solid form of precipitate in vitro and in vivo: drug loaded into LBFs ref 41
[2] = Maximum drug loading capacity; format: physicochemical; settings: 37 °C, mean (sd)
[3] = Drug solubility in lipolysis medium; format: physicochemical; settings: for solubility fold-increase between dispersion and digestion media: IIIA-LC; for solubility at 24 h: dispersion medium of blank (placebo) LBF lipolysis, all LBFs, pH 6.5
Method in brief: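 Placebo LBF digested in pH 6.5 buffer (2 mM Tris-maleate, 1.4 mM CaCl2·2H2O, 150 mM NaCl, FaSSIF 3.0 mM taurocholate/0.75 mM lecithin), 37 °C, porcine pancreatin. Media sampled at 10 min dispersion and 60 min digestion, lipase inhibited with 4-bromophenyl boronic acid, centrifuged. Supernatant shaken with excess crystalline drug at 37 °C, pH readjusted to 6.5. HPLC at 5 h and 24 h; value is mean of 24 h triplicates.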

Dose number = format: physicochemical; settings: for Do value: 80% loading, lipid-rich LBFs after digestion, maximum-value of 0.5 observed; for Do 80%: 80% of maximum drug load, 45 mL digestion medium; for lipolysis Do: applied drug load during in vitro lipolysis
[4] = Acid/base/neutral class and ionization at the pH of lipolysis; format: physicochemical; settings: pH 6.5
[5] = Solid state characterization of drug precipitate; format: physicochemical; settings: IIIB-MC, 60 min of digestion, PLM and Raman
Method in brief: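 Drug-loaded IIIB-MC (1.25 g in 45 mL medium, pH-stat 6.5, 37 °C) digested with pancreatin. The pellet at 60 min was imaged immediately by crossed-polarizer light microscopy. Raman used 785 nm at 400 mW over 100–1890 cm–1, with SNV baseline correction and blank-pellet background correction. References were crystalline drug, blank and drug-spiked blank pellets, and melt-quenched amorphous drug.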

[6] = In vitro lipolysis of drug-loaded IIIB-MC, quantification of precipitated drug; format: physicochemical; settings: for degree of precipitated drug: 60 min of digestion; for precipitation during lipolysis at 80% loading: data not shown

| SMILES | solid form of precipitate during digestion [1] | maximum drug loading capacity (loading) ([2]; IIIA-LC) | maximum drug loading capacity (loading) ([2]; IIIB-MC) | maximum drug loading capacity (loading) ([2]; IV) | Do 80% (Dose number; IIIA-LC) | Do 80% (Dose number; IIIB-MC) | Do 80% (Dose number; IV) | solid form of precipitated drug in the pellet [5] | also measured |
| --- | --- | --- | --- | --- | --- | --- | --- | --- | --- |
| COc1ccccc1OCCNCC(O)COc1cccc2[nH]c3ccccc3c12 (stereo not shown) [Carvedilol] | amorphous form |  |  |  |  |  |  |  | solid form of precipitate during dispersion [1]: crystalline form |
| C(=C\c1ccccc1)/CN1CCN(C(c2ccccc2)c2ccccc2)CC1 [Cinnarizine] | amorphous character or in a molecular dispersion with digestion components | 34.5 (3.2) mg/g | 41.8 (0.7) mg/g | 43.2 (1.7) mg/g | 0.2 | 0.5 | 2.1 |  | solubility fold-increase between dispersion and digestion media [3]: 6 fold; Do value (Dose number): ≤ 1; extent of ionization [4]: 90%; solid form of precipitated material ([1]; pH 4.0, 5.5, and 6.5 (ionized) ref 12): noncrystalline; solid form of precipitated material ([1]; pH 8.0 (unionized) ref 12): crystalline |
| C#C[C@]1(O)CC[C@H]2[C@@H]3CCC4=Cc5oncc5C[C@]4(C)[C@H]3CC[C@@]21C [Danazol] | crystalline form | 16.4 (0.7) mg/g | 38.8 (1.4) mg/g | 50.1 (1.2) mg/g | 4.9 | 9.5 | 13.5 | crystalline form | lipolysis Do (Dose number; IIIB-MC): 4.8; solid form of precipitate in previous in vitro lipolysis studies [1]: crystalline form; solid form of precipitate in vitro and in vivo [1]: crystalline form |
| CCOC(=O)C1=C(C)NC(C)=C(C(=O)OC)C1c1cccc(Cl)c1Cl (stereo not shown) [Felodipine] |  | 75.4 (4.7) mg/g | 176.2 (2.1) mg/g | 218.0 (9.3) mg/g | 6.8 | 9.1 | 11.1 | crystalline and amorphous mixture | lipolysis Do (Dose number; IIIB-MC): 9.1 |
| CC(C)OC(=O)C(C)(C)Oc1ccc(C(=O)c2ccc(Cl)cc2)cc1 [Fenofibrate] | crystalline form |  |  |  |  |  |  |  | solid form of precipitate in vitro and in vivo [1]: crystalline form |
| COC1=CC(=O)C[C@@H](C)[C@]12Oc1c(Cl)c(OC)cc(OC)c1C2=O [Griseofulvin] |  |  |  |  | 1.4 | 2.9 | 4.6 | crystalline form | degree of precipitated drug [6]: 11%; precipitation during lipolysis at 80% loading [6]: did not precipitate |
| O=C(CCCN1CCC(O)(c2ccc(Cl)cc2)CC1)c1ccc(F)cc1 [Haloperidol] |  | 3.9 (1.2) mg/g | 17.7 (1.2) mg/g | 21.5 (2.1) mg/g | 0.0 | 0.1 | 0.4 |  | solubility fold-increase between dispersion and digestion media [3]: 11 fold; Do value (Dose number): ≤ 1; extent of ionization [4]: 99% |
| COc1ccc2c(c1)c(CC(=O)O)c(C)n2C(=O)c1ccc(Cl)cc1 [Indomethacin] |  | 31.9 (1.1) mg/g | 84.7 (3.5) mg/g | 121.3 (4.2) mg/g | 0.7 | 1.6 | 2.4 | crystalline and amorphous mixture | solubility at 24 h [3]: 1500 to 1700 µg/mL (≈ 4.19 to 4.75 mM); degree of precipitated drug [6]: 2%; precipitation during lipolysis at 80% loading [6]: did not precipitate |
| CC(=O)N1CCN(c2ccc(OCC3COC(Cn4ccnc4)(c4ccc(Cl)cc4Cl)O3)cc2)CC1 (stereo not shown) [Ketoconazole] |  | 9.7 (1.2) mg/g | 23.0 (1.0) mg/g | 29.9 (1.5) mg/g | 0.2 | 0.5 | 1.4 |  | solubility fold-increase between dispersion and digestion media [3]: 2 fold; Do value (Dose number): ≤ 1; extent of ionization [4]: 42% |
| CCOC(=O)N1CCC(=C2c3ccc(Cl)cc3CCc3cccnc32)CC1 [Loratidine] | crystalline form |  |  |  |  |  |  |  | solid form of precipitate during dispersion [1]: crystalline form |
| O=C(Nc1ccc([N+](=O)[O-])cc1Cl)c1cc(Cl)ccc1O [Niclosamide] |  | 13.6 (0.4) mg/g | 50.9 (1.6) mg/g | 80.7 (4.5) mg/g | 14.5 | 54.6 | 55.8 | hydrate form | solubility at 24 h [3]: < 80 µg/mL; lipolysis Do (Dose number; IIIB-MC): 11.1 |
| CCC(C)(C)C(=O)O[C@H]1C[C@@H](C)C=C2C=C[C@H](C)[C@H](CC[C@@H]3C[C@@H](O)CC(=O)O3)[C@H]21 [Simvastatin] | amorphous form |  |  |  |  |  |  |  |  |
| Cc1c(Cl)cccc1Nc1ccccc1C(=O)O [Tolfenamic acid] | crystalline form |  |  |  |  |  |  |  |  |
